Data as given in PubChem BioAssay.
Activity calls are given as the source filed them. Cut-off read from the data, not from the text of the source, unless noted: active = inhibition above about 30%; inactive = the rest.

Experiments:
[1] = reduced viability of SK-BR-3 breast cancer cells – cell-based, 24 h, human, pilot screen (AID 572;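 active = viability at or below 10% of carrier control in both of two separate runs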;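 note: compound exposure lasted between 18 and 24 h rather than exactly 24 h; 100% = carrier-treated control wells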); details: SK-BR-3 viability, CellTiter-Glo luminescence, at 10 µM, stronger effect = lower value
[2] = HUVEC growth inhibition – cell-based, human, primary screen (AID 575;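 active = viability at or below 30% in both replicate assays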;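 note: 100% = median of untreated cell wells with 0.1% DMSO on each plate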); details: HUVEC proliferation, CellTiter-Glo luminescence, 72 h; at 10 µM; stronger effect = lower value
Method in brief: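 Timing: 72 h treatment at 37 °C; material: HUVEC primary cells; technique: CellTiter-Glo luminescence measuring cellular ATP; controls: vehicle and MePR control wells; measure: percent of median DMSO-control luminescence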

[3] = H69AR cell proliferation blockers – human, duplicate replicates, primary screen (AID 580;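 active = viability at or under a set limit in both replicates, limit being median viability minus 3 SD, cut at about 48% in these data, passing the limit was not always enough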;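 note: 100% = mean luminescence of untreated wells and 0% = no signal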); details: H69AR lung tumor cells viability, ATP luminescence, 72 h; at 10 µM; stronger effect = lower value
[4] = MRP1 drug-resistance reversers in H69AR cells – cell-based, doxorubicin co-treatment, pilot screen (AID 601;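 active = viability loss from added drug above about 55%, and viability with drug at most 40%, in both replicates, limit read from the data, passing the limit was not always enough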); details: CellTiter-Glo, 72 h, at 10 µM; for differential viability (reversal): stronger effect = higher value
[5] = yeast transport mutant growth inhibition pilot in 384-well plates, post-Golgi transport modulator project (AID 636; in the data active = inhibition above about 31%); details: absorbance 615 nm, about 18 h, stronger effect = higher value
[6] = growth suppression of yeast trafficking mutant, preliminary HTS, modulators of trafficking downstream of Golgi apparatus project, 1536-format plate, OD 615 nm (AID 637); details: yeast transport mutant growth, absorbance 615 nm, 18 h; stronger effect = higher value
[7] = H69AR cells + 2 uM doxorubicin, measured here: viability with 2 uM doxorubicin, stronger effect = lower value
[8] = H69AR cells, compound alone cytotoxicity

SMILES | viability [1] | viability [2] | viability [3] | differential viability (reversal) ([4]; H69AR cells + 2 uM doxorubicin) | viability [4, 7] [%] | viability [4, 8] [%] | inhibition [5] | inhibition [6]
C/C(Cl)=C\Cn1c(NCCc2ccccc2)nc2c1c(=O)n(C)c(=O)n2C | 86% (inactive) | 78.7% (inactive) | 76% (inactive) | 9.38% (inactive) | 66.6 | 76 | -7.97% (inactive) | 2.17% (inactive)
c1n[nH]c(SCCCCSc2ncn[nH]2)n1 | 101% (inactive) | 108% (inactive) | 108% (inactive) | 13.8% (inactive) | 93.9 | 108 | -6.71% (inactive) | 2.91% (inactive)
CC1(C)Cc2c(sc3c2C2=NCCN2C=N3)CS1 | 87% (inactive) | 108% (inactive) | 105% (inactive) | 5.41% (inactive) | 99.4 | 105 | 2.05% (inactive) | 2.73% (inactive)
Cc1noc(C)c1CSc1nc2ccccc2s1 | 82% (inactive) | 80.8% (inactive) | 67.8% (inactive) | -3.12% (inactive) | 70.9 | 67.8 | -1.43% (inactive) | -4.1% (inactive)
COc1cccc(OCc2nnc(SCC(=O)OCc3ccccc3)o2)c1 | 101% (inactive) | 108% (inactive) | 97% (inactive) | 5.81% (inactive) | 91.2 | 97 | -6.93% (inactive) | -3.09% (inactive)
C=CCOc1ccc(C2/C(=C(\O)c3c(C)[nH]c(C(=O)OC)c3C)C(=O)C(=O)N2CCN(C)C)cc1 (centres undefined) | 95% (inactive) | 82.7% (inactive) | 90.2% (inactive) | -5.67% (inactive) | 95.9 | 90.2 | 0.52% (inactive) | 11.5% (inactive)
Cc1ccc(NC(=O)COC(=O)c2ccn(C)n2)cc1 | 76% (inactive) | 90.8% (inactive) | 87.2% (inactive) | 7.78% (inactive) | 79.4 | 87.2 | -2.74% (inactive) | -1.09% (inactive)
CN(C(=O)C1CCCO1)c1nnc(-c2ccncc2)s1 (centres undefined) | 81% (inactive) | 111% (inactive) | 100% (inactive) | 7.37% (inactive) | 92.7 | 100 | -3.24% (inactive) | -1.82% (inactive)
COCCCC/C(=N\OCCN)c1ccc(C(F)(F)F)cc1 | 84% (inactive) | 55.7% (inactive) | 104% (inactive) | 20% (inactive) | 83.9 | 104 | -0.91% (inactive) | -6.83% (inactive)
CN1C(=O)c2oc3ccccc3c(=O)c2C1c1ccccn1 (centres undefined) | 105% (inactive) | 87% (inactive) | 106% (inactive) | 11% (inactive) | 94.8 | 106 | -6.58% (inactive) | -1.09% (inactive)
CCC(c1nnc(SCC(=O)Nc2ccc(C(=O)Nc3ccccc3OC)cc2)o1)N(C)C (centres undefined) | 65% (inactive) | 96.7% (inactive) | 107% (inactive) | 7.67% (inactive) | 99 | 107 | -6.3% (inactive) | -2.18% (inactive)
Cc1nc2ccccc2nc1OCC(=O)Nc1cc(C(F)(F)F)ccc1N1CCOCC1 | 72% (inactive) | 93% (inactive) | 96.3% (inactive) | -4.5% (inactive) | 101 | 96.3 | -6.44% (inactive) | 3.64% (inactive)
Fc1ccccc1Cn1nnc2c(-n3ccnc3)ncnc21 | 115% (inactive) | 99.9% (inactive) | 92.3% (inactive) | 15.2% (inactive) | 77.1 | 92.3 | -3.01% (inactive) | -3.71% (inactive)
